Screens as filed in PubChem BioAssay.
Compounds with a hit are over-represented: about 2.6% of the library has one in this group of screens.
PHOSPHO1 block – PHOSPHO1 (human) inhibition; AID 1565; hit rate 1.1% among 290,000; inhibition, % at 13.3 µM; Q8TCT1; recombinant PHOSPHO1, absorbance phosphatase assay; in the data active means inhibition above about 60%
Target sequence (Q8TCT1 whole entry, looked up): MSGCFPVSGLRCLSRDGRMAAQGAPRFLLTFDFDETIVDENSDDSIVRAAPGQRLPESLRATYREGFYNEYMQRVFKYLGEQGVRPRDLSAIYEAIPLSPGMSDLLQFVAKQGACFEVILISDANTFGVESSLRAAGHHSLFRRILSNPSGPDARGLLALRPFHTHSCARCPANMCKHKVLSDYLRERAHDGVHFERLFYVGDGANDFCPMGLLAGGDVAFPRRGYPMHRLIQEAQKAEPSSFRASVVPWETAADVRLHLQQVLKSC
VIM-2 inhibitor – blocks Pseudomonas aeruginosa VIM-2 metallo-beta-lactamase; inhibition, % at 5.6 µM; purified VIM-2, nitrocefin hydrolysis, epi-absorbance fluorescence; hit rate 0.89% among 290,000;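 active means inhibition above the mean of all tested compounds plus 3 SD, cutoff set per screening run, cut at about 7.5% in these data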;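 further: red hydrolysis product quenches plate fluorescence so inhibitors raise well fluorescence; 0% = enzyme with DMSO and 100% = DMSO without enzyme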
ARFGAP1 inh – inhibitors of rat ARFGAP1 | hit rate 0.26% among 360,000 | inhibition, % at 16.5 µM | AID 651572 | Arfgap1-stimulated ARF1 GTP hydrolysis, GDP FP detection | Q62848;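 active means inhibition above a per-plate limit, mean inhibition of low control wells plus 3 SD, cut at about 25% in these data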;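 further: 0% = DMSO wells with enzyme and 100% = wells lacking Arfgap1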
Target sequence (Q62848 1-136 limits assumed): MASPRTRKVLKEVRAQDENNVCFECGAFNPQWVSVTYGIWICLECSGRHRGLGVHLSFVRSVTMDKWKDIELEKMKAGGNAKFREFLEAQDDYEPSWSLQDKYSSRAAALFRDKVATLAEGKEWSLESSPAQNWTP
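Material: rat Arfgap1 catalytic domain, aa 1-136; also added: human ARF1(Δ1-17)-GTP substrate; compound dosing: one concentration, 16.5 µM, DMSO 1.26%; incubation: GTP hydrolysis reaction 2 h at 25 °C; measured by: Tracer-displacement fluorescence polarization with EDTA stop, 620/688 nm; evaluation: % inhibition from polarization; repeats: one replicate per compound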
IMP-1 inhibitor – inhibitors of Pseudomonas aeruginosa IMP-1 metallo-beta-lactamase; purified IMP-1, nitrocefin hydrolysis, epi-absorbance fluorescence; inhibition, % at 5.6 µM; hit rate 0.45% among 290,000; AID 1556;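 active means inhibition above the mean plus 3 SD of all compounds in the same screening run, cut at about 4.5% in these data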;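 further: 0% = IMP-1 with DMSO and 100% = DMSO wells lacking enzyme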
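System: purified IMP-1; amount: IMP-1 0.2 nM before substrate addition; compound: single dose, 5.6 µM; times: 25 °C, 15 min preincubation, 25 min reaction; signal: Epi-absorbance via hydrolysed-nitrocefin quenching of white-plate fluorescence, 480/530 nm, EDTA stop; benchmarks: DMSO with and without IMP-1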
Calb FLC – affects C. albicans growth with fluconazole; hit rate 0.57% among 300,000; growth inhibition, % (test concentration not listed); C. albicans CaCi-2 (fluconazole-resistant clinical isolate) + fluconazole, Alamar Blue growth, 48 h;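 active means growth inhibition above about 58% in most replicates, limit read from the data, passing the limit was not always enough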;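 further: all wells also contain fluconazole at 8 µg/ml as a sub-toxic cotreatment; 0% = median of DMSO wells and 100% = median of geldanamycin control wells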
ASAP1 inh – ASAP1 ArfGAP inhibition. Q9ULH1. ASAP1-stimulated ARF1 GTP hydrolysis, GDP FP detection. inhibition, % at 16.5 µM. hit rate 0.19% among 360,000. AID 624377; in the data active means inhibition above about 25%;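 further: 0% = vehicle with enzyme and substrate and 100% = no enzyme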
An asterisk follows results filed as active; ? = inconclusive; . = no result given.

SMILES	PHOSPHO1 block	VIM-2 inhibitor	ARFGAP1 inh	IMP-1 inhibitor	Calb FLC	ASAP1 inh
CN(C)c1ccc2c3c(cccc13)C(=O)N(c1ccccc1)C2=O	-10	-1	.	0	-4	.
NC(=O)[C@@H]1CCCN1C(=O)[C@H](CCc1ccccc1)NC(=O)[C@H]1O[C@@H](n2cnc3c(N)ncnc32)[C@H](O)[C@@H]1O	.	.	9	.	.	3
CC(Oc1ccc2c3c(c(=O)oc2c1)CCC3)C(=O)NCc1cccnc1 (stereo unspecified)	37	9.6*	11	-2	5	3
CCn1nc(C(=O)OCC(=O)NCCN2C(=O)CSC2=O)c2ccccc2c1=O	72*	-3	-3	-4	-3	-6
CCCC(=O)Nc1nc2ccc3nc(C)sc3c2s1	-94	0	0	-5	0	5
O=C(CCS(=O)(=O)c1ccc(Br)cc1)NCc1ccco1	2	-2	-12	20*	11	-14
Cc1sc(-n2c(C)ccc2C)c(C#N)c1C	95*	0	-1	-1	-3	-2
Cc1cc(C(F)(F)F)nn1Cc1n[nH]c(=S)n1Cc1ccccc1	-13	-4	1	-3	0	4
NC(=O)C1CCN(C(=O)COc2ccc3c4c(c(=O)oc3c2)CCCC4)CC1	24	11*	20	0	-10	3
CC(/C=C/c1ccco1)=N\NC(=O)CNc1ccc2ccccc2c1	20	2	1	-1	116*	10
CC(C)=CCC/C(C)=C/CN1C(=O)N(c2ccc(F)cc2)[C@H]2C[C@@H](c3ccccc3)[C@@H](C)[C@@H](C(=O)N3CCOCC3)C[C@H]21	.	.	1	.	.	-4
O=C(Nc1ccc2oc(=O)ccc2c1)c1ccc(-c2ccccc2[N+](=O)[O-])o1	24	-2	17	-4	-13	13
CC(=O)/C(N=Nc1c(C)n(C)n(-c2ccccc2)c1=O)=C(\C)O	32	-2	5	-2	-3	9
CCC(=O)Nc1ccc(NC(=O)CSc2nnc(-c3ccc(O)cc3)n2CC2CCCO2)cc1 (stereo unspecified)	2	-4	10	-5	8	-1
Cc1cc(NC(=O)NC(=O)c2cccc(OC(F)(F)C(F)F)c2)n[nH]1	-11	-1	7	-3	4	0
CC(=O)c1cccc(CN2CCN(Cc3ccc(F)cc3)C(CCO)C2)c1 (stereo unspecified)	60*	-1	-5	-4	-5	-7
Cc1c(O)cc2n(c1=O)-c1ccc(Cl)cc1C2(C)C	8	0	4	-1	109*	-20
Cc1ncc(CO)c2c1Oc1nc(-c3ccccc3)nc(SCC(=O)N(C)c3ccccc3)c1C2	5	2	6	7.9*	21	5
COc1ccc(CCNC(=O)c2ccc3nc(-c4ccco4)c(-c4ccco4)nc3c2)cc1OC	70*	-3	.	1	.	.
Cc1ccc(/C=N/Nc2cn[nH]c(=O)n2)o1	20	-7	6	-3	-3	6
CCOC(=O)c1ccccc1OCc1cc(/C=N/n2cnnc2)ccc1OC	23	0	6	-1	102*	-2
COC(=O)c1cc(=O)nc(NN=C(C)C)s1	.	.	-9	.	.	-2
N=C1/C(=C\c2ccc(-c3cccc(Cl)c3)o2)C(=O)N=C2SC=C(c3ccccc3)N12	-4	-1	9	2	0	13
CCOC(=O)CSc1n[nH]c(NC(=O)c2cccc(C)c2)n1	60*	-2	8	-2	-9	-3
COCC(=O)Nc1nc2n(n1)C(c1ccccc1Cl)CC(c1ccc(OC)cc1)N2 (stereo unspecified)	-8	-3	6	-2	111*	7
SMILES	PHOSPHO1 block	VIM-2 inhibitor	ARFGAP1 inh	IMP-1 inhibitor	Calb FLC	ASAP1 inh
Cc1cccc(N2CC(C(=O)OCc3ccc([N+](=O)[O-])cc3)CC2=O)c1 (stereo unspecified)	60*	-2	-10	-2	8	-2
C[C@@H]1CN([C@H](C)CO)C(=O)c2cc(NC(=O)Nc3ccc(F)cc3)ccc2O[C@@H](C)CCCCO[C@@H]1CN(C)C(=O)CCCN(C)C	.	.	-3	.	.	3
COc1cccc(CNC(=O)[C@H]2CCCN2C(=O)[C@H]2CCCN2C(=O)c2ccc(F)cc2F)c1	.	.	7	.	.	2
Cc1ccc2nc(CN(C)C(=O)[C@H](CCc3ccccc3)NC(=O)[C@H]3O[C@@H](n4cnc5c(N)ncnc54)[C@H](O)[C@@H]3O)[nH]c2c1	.	.	0	.	.	-1
O=c1c2[nH]c3ccccc3c2ncn1CCCn1ccnc1	18	0	-3	-3	?	-13
CCOc1ccc(-n2c(-c3ccc(Br)cc3)c[n+]3c2CCCCC3)cc1	-18	-2	-3	-2	103*	10
